Laboratory results published in ChEMBL document CHEMBL4480426, “Novel multi-target directed ligands based on annelated xanthine scaffold with aromatic substituents acting on adenosine receptor and monoamine oxidase B. Synthesis, in vitro and in silico studies” (Bioorg Med Chem, 2019).

Columns and labels:
[1] = target: T1, Amine oxidase [flavin-containing] A (Homo sapiens, UniProt P21397); test: Inhibition of recombinant human MAOA expressed in baculovirus infected BTI insect cells at 1 to 100 uM using p-tyramine as substrate preincubated for 30 mins followed by substrate addition and measured over 45 mins by horseradish peroxidase-Amplex Red-coupled fluorometric assay relative to control; details: 0.75 h
T1 sequence (P21397 whole entry): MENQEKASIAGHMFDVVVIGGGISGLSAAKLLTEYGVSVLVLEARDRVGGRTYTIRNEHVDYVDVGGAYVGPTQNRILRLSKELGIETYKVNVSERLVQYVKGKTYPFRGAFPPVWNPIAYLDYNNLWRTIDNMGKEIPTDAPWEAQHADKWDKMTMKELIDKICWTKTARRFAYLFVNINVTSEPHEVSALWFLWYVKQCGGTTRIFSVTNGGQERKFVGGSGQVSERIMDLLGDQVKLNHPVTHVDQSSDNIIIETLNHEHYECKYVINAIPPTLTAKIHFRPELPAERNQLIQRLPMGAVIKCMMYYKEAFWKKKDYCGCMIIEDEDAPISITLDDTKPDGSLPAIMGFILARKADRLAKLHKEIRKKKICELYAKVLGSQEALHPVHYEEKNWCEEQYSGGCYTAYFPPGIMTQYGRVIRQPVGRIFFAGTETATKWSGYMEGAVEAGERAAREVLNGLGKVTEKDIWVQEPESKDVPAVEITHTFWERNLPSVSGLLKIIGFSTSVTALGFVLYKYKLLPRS
How it was run: (§1)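 Human recombinant MAO-A or MAO-B enzyme. Activity detected fluorometrically with the Amplex Red monoamine oxidase assay.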

Adenosine receptor A2a [2] = target: T2, Adenosine receptor A2a (Homo sapiens, UniProt P29274); test: Displacement of [3H]MSX2 from recombinant human adenosine A2a receptor expressed in HEK293 cells at 1 uM relative to control; assay type: cell-based
T2 sequence (P29274 whole entry): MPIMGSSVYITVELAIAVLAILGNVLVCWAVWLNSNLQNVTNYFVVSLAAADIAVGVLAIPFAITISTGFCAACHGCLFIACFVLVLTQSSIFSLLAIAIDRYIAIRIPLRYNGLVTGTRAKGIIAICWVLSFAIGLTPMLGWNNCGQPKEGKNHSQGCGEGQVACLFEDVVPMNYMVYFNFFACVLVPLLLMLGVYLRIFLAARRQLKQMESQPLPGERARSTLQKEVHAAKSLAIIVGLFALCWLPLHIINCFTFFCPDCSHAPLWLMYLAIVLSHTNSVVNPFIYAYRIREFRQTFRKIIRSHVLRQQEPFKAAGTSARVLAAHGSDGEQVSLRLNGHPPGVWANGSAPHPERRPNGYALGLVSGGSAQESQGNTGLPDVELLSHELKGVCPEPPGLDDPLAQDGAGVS
How it was run: (§2)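 Purchased membranes of HEK cells expressing human A2A ([3H]MSX-2) or human A2B ([3H]PSB-603). A single high compound concentration is screened first; for potent compounds, full inhibition curves spanning 3 orders of magnitude. At least three independent experiments.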

[3] = target: T1, Amine oxidase [flavin-containing] A; test: Inhibition of recombinant human MAOA expressed in baculovirus infected BTI insect cells using p-tyramine as substrate preincubated for 30 mins followed by substrate addition and measured over 45 mins by horseradish peroxidase-Amplex Red-coupled fluorometric assay; how it was run: as §1
[4] = target: T3, Adenosine receptor A3 (Homo sapiens) (UniProt P0DMS8); test: Displacement of [3H]PSB11 from recombinant human adenosine A3 receptor expressed in CHO cells at 1 uM relative to control; assay type: cell-based
T3 sequence (whole entry): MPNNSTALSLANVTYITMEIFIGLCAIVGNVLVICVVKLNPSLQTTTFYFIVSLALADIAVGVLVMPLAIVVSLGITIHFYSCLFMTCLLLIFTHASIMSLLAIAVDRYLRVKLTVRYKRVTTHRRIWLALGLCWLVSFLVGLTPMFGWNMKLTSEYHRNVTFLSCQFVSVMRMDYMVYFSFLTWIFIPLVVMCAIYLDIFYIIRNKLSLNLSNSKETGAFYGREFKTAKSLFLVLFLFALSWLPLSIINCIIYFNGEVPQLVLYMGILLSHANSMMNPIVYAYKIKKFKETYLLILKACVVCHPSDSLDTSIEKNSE
How it was run: (§3)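 Purchased membranes of CHO cells expressing human A1 ([3H]CCPA) or human A3 ([3H]PSB-11). A single high compound concentration is screened first; for potent compounds, full inhibition curves spanning 3 orders of magnitude. At least three independent experiments.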

Adenosine receptor A2b = target: T4, Adenosine receptor A2b (Homo sapiens, UniProt P29275); test: Displacement of [3H]PSB603 from recombinant human adenosine A2b receptor expressed in HEK293 cells; assay type: cell-based
T4 sequence (P29275 whole entry): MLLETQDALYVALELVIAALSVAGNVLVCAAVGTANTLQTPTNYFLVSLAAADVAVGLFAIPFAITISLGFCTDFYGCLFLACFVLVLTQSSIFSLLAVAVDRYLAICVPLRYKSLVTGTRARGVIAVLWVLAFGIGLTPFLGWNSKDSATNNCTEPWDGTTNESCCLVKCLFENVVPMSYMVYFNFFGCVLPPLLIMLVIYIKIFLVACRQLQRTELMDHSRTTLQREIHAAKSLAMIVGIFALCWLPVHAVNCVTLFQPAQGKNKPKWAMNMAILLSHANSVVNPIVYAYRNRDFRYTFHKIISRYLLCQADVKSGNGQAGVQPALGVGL

Adenosine receptor A1 [5] = target: T5, Adenosine receptor A1 (Homo sapiens, UniProt P30542); test: Displacement of [3H]CCPA from recombinant human adenosine A1 receptor expressed in CHO cells; assay type: cell-based
T5 sequence (P30542 whole entry): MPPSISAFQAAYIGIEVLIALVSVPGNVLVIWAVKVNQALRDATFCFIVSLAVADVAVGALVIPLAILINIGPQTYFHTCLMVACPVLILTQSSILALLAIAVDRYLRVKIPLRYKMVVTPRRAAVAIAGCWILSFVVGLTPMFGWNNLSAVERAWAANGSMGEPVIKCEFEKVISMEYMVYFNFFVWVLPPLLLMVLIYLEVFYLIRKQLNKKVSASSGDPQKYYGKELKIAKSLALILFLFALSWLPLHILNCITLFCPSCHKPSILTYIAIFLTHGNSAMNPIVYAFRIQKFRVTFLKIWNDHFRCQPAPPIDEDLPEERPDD

Adenosine receptor A3 = target: T6, Adenosine receptor A3 (Homo sapiens, UniProt P0DMS8); test: Displacement of [3H]PSB11 from recombinant human adenosine A3 receptor expressed in CHO cells; assay type: cell-based
T6 sequence (P0DMS8 whole entry): T3 sequence (whole entry)

[6] = target: T7, Adenosine receptor A2b (Homo sapiens) (UniProt P29275); test: Displacement of [3H]PSB603 from recombinant human adenosine A2b receptor expressed in HEK293 cells at 1 uM relative to control; assay type: cell-based; how it was run: as §2
T7 sequence (whole entry): T4 sequence (P29275 whole entry)

Adenosine receptor A2a [7] = target: T2, Adenosine receptor A2a; test: Displacement of [3H]MSX2 from recombinant human adenosine A2a receptor expressed in HEK293 cells; assay type: cell-based
[8] = target: T8, Amine oxidase [flavin-containing] B (Homo sapiens, UniProt P27338); test: Inhibition of recombinant human MAOB expressed in baculovirus infected BTI insect cells using p-tyramine as substrate preincubated for 30 mins followed by substrate addition and measured over 45 mins by horseradish peroxidase-Amplex Red-coupled fluorometric assay; how it was run: as §1
T8 sequence (P27338 whole entry): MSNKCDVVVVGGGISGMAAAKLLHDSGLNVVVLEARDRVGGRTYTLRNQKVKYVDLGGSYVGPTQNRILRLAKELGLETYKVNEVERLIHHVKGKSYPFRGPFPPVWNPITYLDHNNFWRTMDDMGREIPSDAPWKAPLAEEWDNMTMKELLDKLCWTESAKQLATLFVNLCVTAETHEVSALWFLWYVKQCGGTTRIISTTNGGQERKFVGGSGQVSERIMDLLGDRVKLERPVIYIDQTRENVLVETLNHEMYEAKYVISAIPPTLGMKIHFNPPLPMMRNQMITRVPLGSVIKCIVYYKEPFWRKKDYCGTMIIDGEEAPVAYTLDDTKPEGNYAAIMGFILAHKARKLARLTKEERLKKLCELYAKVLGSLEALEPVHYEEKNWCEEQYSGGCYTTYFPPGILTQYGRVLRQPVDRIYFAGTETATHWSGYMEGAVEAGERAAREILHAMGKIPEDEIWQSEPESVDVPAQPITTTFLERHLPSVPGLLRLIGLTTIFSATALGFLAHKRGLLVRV

[9] = target: T9, Adenosine receptor A1 (Homo sapiens) (UniProt P30542); test: Displacement of [3H]CCPA from recombinant human adenosine A1 receptor expressed in CHO cells at 1 uM relative to control; assay type: cell-based; how it was run: as §3
T9 sequence (whole entry): T5 sequence (P30542 whole entry)

[10] = target: T8, Amine oxidase [flavin-containing] B; test: Inhibition of recombinant human MAOB expressed in baculovirus infected BTI insect cells at 1 to 100 uM using p-tyramine as substrate preincubated for 30 mins followed by substrate addition and measured over 45 mins by horseradish peroxidase-Amplex Red-coupled fluorometric assay relative to control; details: 0.75 h; how it was run: as §1
Adenosine receptor A1 [11] = target: T10, Adenosine receptor A1 (Rattus norvegicus, UniProt P25099); test: Displacement of [3H]CCPA from adenosine A1 receptor in rat brain cortical membranes; assay type: cell membranes
T10 sequence (P25099 whole entry): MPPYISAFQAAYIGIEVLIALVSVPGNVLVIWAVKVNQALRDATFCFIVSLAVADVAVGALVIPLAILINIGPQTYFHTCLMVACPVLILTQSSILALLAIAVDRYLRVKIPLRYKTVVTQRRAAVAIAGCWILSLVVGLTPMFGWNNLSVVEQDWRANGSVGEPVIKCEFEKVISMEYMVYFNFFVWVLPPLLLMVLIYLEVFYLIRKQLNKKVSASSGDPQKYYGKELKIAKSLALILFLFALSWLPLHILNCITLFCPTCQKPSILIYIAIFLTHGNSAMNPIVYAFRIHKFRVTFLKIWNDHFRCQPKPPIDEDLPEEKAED

HepG2 = test: Hepatotoxicity against human HepG2 cells assessed as reduction in cell viability at 100 uM measured after 72 hrs by CellTiter96 Aqueous non-radioactive cell proliferation assay; assay type: toxicity, cell-based; details: hepg2, 72 h
How it was run: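 HepG2 cells seeded at 1.5×10^4 cells/well in MEM with 4.5 g/L glucose and 10% FBS, grown 24 h at 37 °C, 5% CO2. Compounds diluted in the same medium and applied for 72 h. CellTiter 96 AQueous reagent then added for 2 h, absorbance read at 490 nm. One-way ANOVA with Bonferroni post test.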

Brain = test: Antioxidant activity in rat brain homogenate assessed as inhibition of FeCl2/ascorbic acid-induced lipid peroxidation by measuring reduction in TBARS level at 1000 uM preincubated for 5 mins followed by FeCl2/ascorbic acid addition and measured after 30 mins relative to control; assay type: functional, tissue-based; set-up: scale not given: the % may be the effect or the level left
How it was run: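 Rat brain homogenate in 0.9% saline, 10 mg tissue/ml, preincubated 5 min at 37 °C with compound or vehicle. Peroxidation started with 0.5 mM FeCl2 plus 2 mM ascorbic acid (added-solution concentrations). After 30 min, stopped with 0.2% BHT. Thiobarbituric acid reagent added, heated 15 min in boiling water, TBARS extracted into n-butanol and read at 532 nm. Carvedilol as reference.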

[12] = Antioxidant activity assessed as increase in total ferric ion reducing activity at 1000 uM using FeCl3.6H2O and TPTZ incubated for 10 mins under dark condition by FRAP assay relative to control; assay type: functional; set-up: scale not given: the % may be the effect or the level left
How it was run: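 FRAP reagent made by mixing 10 parts 300 mM acetate buffer pH 3.6, 1 part 10 mM TPTZ in 40 mM HCl and 1 part 20 mM FeCl3·6H2O. Reagent mixed with compound solution, 10 min at room temperature in the dark. Ferrous-TPTZ complex read at 593 nm. Result is absorbance increase versus solvent sample. FeSO4·7H2O standard curve, 37.5–1200 μM.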

SMILES | inhibition (INH) [1] | inhibition (Adenosine receptor A2a [2]) | IC50 [3] | inhibition [4] | Ki (Adenosine receptor A2b) | Ki (Adenosine receptor A1 [5]) | Ki (Adenosine receptor A3) | inhibition [6] | Ki (Adenosine receptor A2a [7]) | IC50 [8] | inhibition [9] | inhibition (INH) [10] | Ki (Adenosine receptor A1 [11]) | Activity (HepG2) | Activity (Brain) | Activity [12]
Cn1c(=O)c2c(nc3n2CCN3Cc2ccc(Cl)c(Cl)c2)n(C)c1=O | -2% | 29% | > 1000 nM | 11% | > 1000 nM | > 1000 nM | > 1000 nM | 22% | > 1000 nM | 515 nM | 1% | – | – | – | – | –
Cn1c(=O)c2c(nc3n2CCN3Cc2cccc(Br)c2)n(C)c1=O | 11% | – | > 1000 nM | 22% | > 1000 nM | 396 nM | > 1000 nM | 30% | 369 nM | > 1000 nM | – | 39% | – | – | – | –
Cn1c(=O)c2c(nc3n2CCCN3Cc2c(F)cccc2Cl)n(C)c1=O | 10% | – | > 100000 nM | – | > 1000 nM | – | > 1000 nM | – | 189 nM | 570 nM | – | – | 1550 nM | Toxic | – | –
Cn1c(=O)c2c(nc3n2CCN3Cc2ccc(Cl)cc2)n(C)c1=O | 16% | 42% | > 1000 nM | 30% | > 1000 nM | > 1000 nM | > 1000 nM | 21% | > 1000 nM | > 1000 nM | 23% | 42% | – | – | – | –
Cn1c(=O)c2c(nc3n2CCCCN3Cc2ccccc2F)n(C)c1=O | 14% | – | > 1000 nM | 11% | > 1000 nM | > 1000 nM | > 1000 nM | 40% | 1080 nM | > 1000 nM | 11% | 39% | – | – | – | –
Cn1c(=O)c2c(nc3n2CCN3Cc2ccc(F)c(Br)c2)n(C)c1=O | 6% | 30% | > 1000 nM | 1% | > 1000 nM | > 1000 nM | > 1000 nM | 2% | > 1000 nM | 177 nM | 6% | – | – | – | – | –
COc1ccccc1OCCNCC(O)COc1cccc2[nH]c3ccccc3c12 (stereo unspecified) | – | – | – | – | – | – | – | – | – | – | – | – | – | – | 44.8% | –
Cc1ccccc1CN1CCCn2c1nc1c2c(=O)n(C)c(=O)n1C | – | – | – | – | > 1000 nM | – | > 1000 nM | – | 1020 nM | > 1000 nM | – | 40% | 1410 nM | – | – | –
O=C1O[C@H]([C@@H](O)CO)C(O)=C1O | – | – | – | – | – | – | – | – | – | – | – | – | – | – | – | 100%
